Measurements: ChEMBL document CHEMBL1781942, “Microwave-assisted synthesis, crystal structure of pyrazolo[1,5-a]pyrazin-4(5H)-ones and their selective effects on lung cancer cells” (Eur J Med Chem, 2011)
Active and inactive are the calls of the source. No cut-off for these calls is given here.

Columns and labels:
NCI-H1299 [1] = assay: Growth inhibition of human H1299 cells assessed as cell viability after 48 hrs by SRB assay; assay type: functional, cell-based
Summary of the method: (§1)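 H1299 (p53-null) or H322 (p53-mutant) cells in RPMI 1640 with 10% bovine calf serum, seeded at 6250/cm2. Treated 48 h at 16, 32 or 64 µM. SRB assay, survival relative to 0.1% DMSO solvent control. Means ± SE, three independent experiments.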

A549 [2] = assay: Induction of apoptosis in human A549 cells expressing p53 assessed as chromatin condensation at 16 to 64 uM after 48 hrs by Hoechst 33258 staining-based fluorescence microscopy; assay type: functional, cell-based
Summary of the method: (§2)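 Live A549 cells treated 48 h at 16, 32 or 64 µM, or with 0.1% DMSO. Stained in medium with 10 µg/mL Hoechst 33258 for 10 min at 37 °C, washed with PBS. Fluorescence microscopy (200×) scored intense local nuclear staining as apoptotic. At least 500 cells counted; triplicate.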

A549 [3] = assay: Induction of apoptosis in human A549 cells expressing p53 assessed as DNA fragmentation at 16 to 64 uM after 48 hrs by Hoechst 33258 staining-based fluorescence microscopy; assay type: functional, cell-based; summary of the method: as §2
NCI-H322 [4] = assay: Induction of apoptosis in human NCI-H322 cells expressing P53 mutant assessed as DNA fragmentation at 32 to 64 uM after 48 hrs by Hoechst 33258 staining-based fluorescence microscopy; assay type: functional, cell-based
Summary of the method: (§3)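 H322 or H1299 cells treated 48 h at 32 or 64 µM versus 0.1% DMSO. Fixed in 4% formaldehyde in PBS for 10 min, then stained with 2 µg/mL Hoechst 33258, 30 min, 37 °C, and washed with PBS. Condensed, intensely stained nuclei counted as apoptotic under fluorescence microscopy. At least 500 cells counted; triplicate.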

A549 [5] = assay: Cell cycle arrest in human A549 cells assessed as accumulation at S phase at 64 uM after 48 hrs by propidium iodide staining-based flow cytometry (reference value: 30.36 %); assay type: functional
NCI-H1299 [6] = assay: Induction of apoptosis in human p53-null H1299 cells assessed as DNA fragmentation at 32 to 64 uM after 48 hrs by Hoechst 33258 staining-based fluorescence microscopy; assay type: functional, cell-based; summary of the method: as §3
A549 [7] = assay: Induction of necrosis in human A549 cells assessed as LDH release at 64 uM after 48 hrs; assay type: functional, cell-based
Summary of the method: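 A549 cells exposed 48 h to 64 µM or 0.1% DMSO control. Culture medium collected and lactate dehydrogenase measured with a commercial kit, absorbance at 440 nm. Mean ± SE, n = 3.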

A549 [8] = assay: Growth inhibition of human A549 cells assessed as cell viability after 48 hrs by SRB assay; assay type: functional, cell-based
Summary of the method: (§4)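 A549 cells (p53 wild-type) in RPMI 1640 with 10% bovine calf serum, seeded at 6250/cm2 in 96-well plates. Exposed 48 h to 8, 16, 32 or 64 µM. SRB read-out gave survival percentage against 0.1% DMSO-treated cells. Means ± SE from three independent experiments.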

A549 [9] = assay: Cell cycle arrest in human A549 cells assessed as accumulation at […] phase at 64 uM after 48 hrs by propidium iodide staining-based flow cytometry (reference value: 1.94 %); assay type: functional
[10] = Cytotoxicity against human embryonic lung cells assessed as growth inhibition at 32 to 64 uM after 48 hrs by SRB assay; assay type: cell-based
Summary of the method: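 Human embryo lung cells grown in RPMI 1640 with 10% bovine calf serum, seeded at 6250/cm2, treated 48 h at 32 or 64 µM. Controls were 0.1% DMSO vehicle and 5-FU as positive control. Viability by SRB, relative to DMSO-treated cells. Means ± SE, three independent experiments.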

A549 [11] = assay: Cell cycle arrest in human A549 cells assessed as accumulation at G2 phase at 64 uM after 48 hrs by propidium iodide staining-based flow cytometry (reference value: 11.52 %); assay type: functional
NCI-H322 [12] = assay: Growth inhibition of human NCI-H322 cells assessed as cell viability after 48 hrs by SRB assay; assay type: functional, cell-based; summary of the method: as §1
NCI-H1299 [13] = assay: Induction of apoptosis in human p53-null H1299 cells assessed as chromatin condensation at 32 to 64 uM after 48 hrs by Hoechst 33258 staining-based fluorescence microscopy; assay type: functional, cell-based; summary of the method: as §3
A549 [14] = assay: Cell cycle arrest in human A549 cells assessed as accumulation at G1 phase at 64 uM after 48 hrs by propidium iodide staining-based flow cytometry relative to control; assay type: functional
NCI-H322 [15] = assay: Induction of apoptosis in human NCI-H322 cells expressing P53 mutant assessed as chromatin condensation at 32 to 64 uM after 48 hrs by Hoechst 33258 staining-based fluorescence microscopy; assay type: functional, cell-based; summary of the method: as §3
A549 [16] = assay: Growth inhibition of human A549 cells assessed as cell viability at 8 to 64 uM after 48 hrs by SRB assay; assay type: functional, cell-based; summary of the method: as §4

O=C1c2cc(-c3ccc(Cl)cc3)nn2CCN1CCOCCO
growth inhibition (GI) (NCI-H1299 [1]): Dose-dependent effect | Activity (A549 [2]): inactive | Activity (A549 [3]): inactive | Activity (NCI-H322 [4]): Active | Activity (A549 [5]): 20.98% | Activity (NCI-H1299 [6]): Active | Activity (A549 [7]): inactive | growth inhibition (GI) (A549 [8]): Dose-dependent effect | Activity (A549 [9]): 1.93% | Activity [10]: Non-toxic | Activity (A549 [11]): 7.86% | growth inhibition (GI) (NCI-H322 [12]): Dose-dependent effect | Activity (NCI-H1299 [13]): Active | Activity (A549 [14]): 13% | Activity (NCI-H322 [15]): Active

COc1ccc(-c2cc3n(n2)CCN(CCO)C3=O)cc1
growth inhibition (GI) (A549 [16]): inactive

COc1ccc(-c2cc3n(n2)CCN(CCN2CCOCC2)C3=O)cc1
growth inhibition (GI) (A549 [16]): inactive

O=C1c2cc(-c3ccc(Cl)cc3)nn2CCN1CCO
growth inhibition (GI) (NCI-H1299 [1]): Dose-dependent effect | Activity (A549 [2]): inactive | Activity (A549 [3]): inactive | Activity (NCI-H322 [4]): Active | Activity (A549 [5]): 18.02% | Activity (NCI-H1299 [6]): Active | Activity (A549 [7]): inactive | growth inhibition (GI) (A549 [8]): Dose-dependent effect | Activity (A549 [9]): 1.95% | Activity [10]: Non-toxic | Activity (A549 [11]): 5.37% | growth inhibition (GI) (NCI-H322 [12]): Dose-dependent effect | Activity (NCI-H1299 [13]): Active | Activity (A549 [14]): 18% | Activity (NCI-H322 [15]): Active

COc1ccc(-c2cc3n(n2)CCN(CCCO)C3=O)cc1
growth inhibition (GI) (A549 [16]): inactive

O=C1c2cc(-c3ccccc3)nn2CCN1CCO
growth inhibition (GI) (A549 [16]): inactive

O=C1c2cc(-c3ccccc3)nn2CCN1CCCO
growth inhibition (GI) (A549 [16]): inactive

O=C1c2cc(-c3ccccc3)nn2CCN1CCN1CCOCC1
growth inhibition (GI) (A549 [16]): inactive

O=C1c2cc(-c3ccccc3)nn2CCN1CCOCCO
growth inhibition (GI) (A549 [16]): inactive

COc1ccc(-c2cc3n(n2)CCN(CCOCCO)C3=O)cc1
growth inhibition (GI) (A549 [16]): inactive

O=C1c2cc(-c3ccc(Cl)cc3)nn2CCN1CCN1CCOCC1
growth inhibition (GI) (NCI-H1299 [1]): Dose-dependent effect | Activity (A549 [2]): inactive | Activity (A549 [3]): inactive | Activity (NCI-H322 [4]): Active | Activity (A549 [5]): 7.6% | Activity (NCI-H1299 [6]): Active | Activity (A549 [7]): inactive | growth inhibition (GI) (A549 [8]): Dose-dependent effect | Activity (A549 [9]): 1.94% | Activity [10]: Non-toxic | Activity (A549 [11]): 6.83% | growth inhibition (GI) (NCI-H322 [12]): Dose-dependent effect | Activity (NCI-H1299 [13]): Active | Activity (A549 [14]): 27% | Activity (NCI-H322 [15]): Active

O=C1c2cc(-c3ccc(Cl)cc3)nn2CCN1CCCO
growth inhibition (GI) (NCI-H1299 [1]): Dose-dependent effect | Activity (A549 [2]): inactive | Activity (A549 [3]): inactive | Activity (NCI-H322 [4]): Active | Activity (A549 [5]): 3.83% | Activity (NCI-H1299 [6]): Active | Activity (A549 [7]): inactive | growth inhibition (GI) (A549 [8]): Dose-dependent effect | Activity (A549 [9]): 1.92% | Activity [10]: Non-toxic | Activity (A549 [11]): 5.54% | growth inhibition (GI) (NCI-H322 [12]): Dose-dependent effect | Activity (NCI-H1299 [13]): Active | Activity (A549 [14]): 32% | Activity (NCI-H322 [15]): Active
